T cruzi repl: inhibitors of intracellular T. cruzi growth, primary screen, luminescence, NIH3T3 host cells | actives 1.4% (n = 300,000) | inhibition, % (no concentration beside the values) | T. cruzi beta-gal in NIH3T3, 90 h | AID 1885, 2009;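 active means mean inhibition across valid replicates above about 55%, limit read from the data; inconclusive means mean below that limit but half or more replicates reach it; inactive means mean below it, under half of replicates reach it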;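 further: signal also drops with host cell toxicity which is not excluded here; 0% = plate median of DMSO wells and 100% = zero luminescence signal; higher percent means less beta-gal luminescence so fewer parasites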
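Assay system: NIH/3T3 host cells with β-galactosidase reporter T. cruzi; input: 5,000 host fibroblasts per well; compound: single 50 nL compound addition per well in DMSO; timing: ≥90 h infection period, 3 h prior cell attachment; measured by: GalScreen β-gal luminescence, detergent lysis, 60 min; evaluation: percent inhibition of parasite-derived β-gal signal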
Beta apoptosis: inhibitors of cytokine-induced beta cell apoptosis, primary screen, luminescence. INS-1E cytokine-induced death, ATP luminescence, 48 h; percent of positive-control rescue, neutral wells zero. actives 0.8% (n = 300,000). protection from apoptosis, % (concentration not given with the values);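 active means Every replicate reaches about 75%, or at least half do and their mean reaches it too, limit read from the data; inconclusive means At least half of replicates reach the limit but their mean does not; inactive means Under half of replicates reach the limit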;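 further: 0% = cytokine-treated negative control wells and 100% = positive control rescue; higher means more ATP so stronger rescue from cytokine killing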
Calb FLC: C. albicans growth inhibition with fluconazole, primary screen, CaCi-2 strain, Alamar Blue fluorescence; actives 0.57% (n = 300,000); growth inhibition, % (test concentration not listed); C. albicans CaCi-2 + fluconazole, 48 h;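 active means growth inhibition above about 58% in most replicates, limit read from the data, passing the limit was not always enough; inconclusive means exactly half the replicates above a set limit; inactive means most replicates below a set limit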;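 further: all wells also contain fluconazole at 8 µg/ml as a sub-toxic cotreatment; 0% = median of DMSO wells and 100% = median of geldanamycin control wells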
SKKanGAS inh: S. pyogenes SKKanGAS growth inhibitors in kanamycin, primary screen, streptokinase expression inhibitor project, SKKanGAS strain, BacTiter-Glo luminescence; 6 h; inhibition, % at 7.5 µM; actives 1.3% (n = 300,000); AID 1662, 2009;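 active means mean replicate score, as percent of positive control median, at least 50; inconclusive means mean below 50 but one replicate at or above 50; inactive means mean and every replicate below 50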;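 further: strain carries kanamycin resistance gene driven by streptokinase promoter and grows in 40 µg/ml kanamycin; loss of luminescence reflects streptokinase promoter inhibition or plain growth inhibition; 0% = median of DMSO wells and 100% = positive control at its reference dose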
Mdm2-MdmX inh: inhibitors of human Mdm2-MdmX association, primary screen, cell-based, luminescence, split luciferase, SaOS-2, uHTS. Protein Mdm4 (Homo sapiens) + E3 ubiquitin-protein ligase Mdm2 (Homo sapiens), …. SaOS-2 split-luciferase Mdm2/MdmX complementation. inhibition, % at 8 µM. actives 3% (n = 330,000). AID 485346, 2010;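 active means inhibition of at least 50% at 8 µM in the primary screen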
Target sequence (O15151 whole entry, looked up): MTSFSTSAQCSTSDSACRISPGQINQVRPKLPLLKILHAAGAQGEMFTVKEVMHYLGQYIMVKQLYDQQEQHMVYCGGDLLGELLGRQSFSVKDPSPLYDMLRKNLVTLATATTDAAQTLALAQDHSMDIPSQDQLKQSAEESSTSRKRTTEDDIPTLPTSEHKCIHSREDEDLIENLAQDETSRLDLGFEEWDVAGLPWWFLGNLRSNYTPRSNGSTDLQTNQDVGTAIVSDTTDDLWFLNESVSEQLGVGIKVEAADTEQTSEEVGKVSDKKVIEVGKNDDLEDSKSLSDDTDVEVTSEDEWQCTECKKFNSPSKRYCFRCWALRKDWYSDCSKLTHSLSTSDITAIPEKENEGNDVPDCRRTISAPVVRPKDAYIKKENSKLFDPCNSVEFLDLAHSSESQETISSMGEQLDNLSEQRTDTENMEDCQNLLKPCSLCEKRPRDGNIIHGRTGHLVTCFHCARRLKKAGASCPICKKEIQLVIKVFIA
Target sequence (Q00987 whole entry, looked up): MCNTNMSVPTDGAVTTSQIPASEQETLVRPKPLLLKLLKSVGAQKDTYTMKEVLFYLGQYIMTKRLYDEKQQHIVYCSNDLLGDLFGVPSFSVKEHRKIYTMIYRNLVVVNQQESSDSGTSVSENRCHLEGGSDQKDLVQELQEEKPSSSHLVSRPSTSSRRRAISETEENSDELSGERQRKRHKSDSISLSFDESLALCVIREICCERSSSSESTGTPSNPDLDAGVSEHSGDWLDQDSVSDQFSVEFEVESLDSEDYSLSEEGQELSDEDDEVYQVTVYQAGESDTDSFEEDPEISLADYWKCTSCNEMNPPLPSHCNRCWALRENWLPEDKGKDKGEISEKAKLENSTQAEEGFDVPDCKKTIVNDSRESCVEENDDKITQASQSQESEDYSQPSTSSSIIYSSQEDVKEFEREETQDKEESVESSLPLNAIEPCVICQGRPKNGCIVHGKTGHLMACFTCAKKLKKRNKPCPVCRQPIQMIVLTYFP
CSC inhib: cancer stem cell viability inhibitors, primary screen, luminescence; cancer stem cell-like cells viability; inhibition, % at 7.5 µM; actives 1.1% (n = 300,000); AID 2717, 2010; in the data active means inhibition above about 75%; inconclusive means no clear call, values can overlap the other calls; tested in HMLE shEcad cells
Mdm2-MdmX conf: Mdm2-MdmX complex disruptors, retested hits, confirmation, luminescence, single concentration; inhibition, % at 8 µM; Mdm2-MdmX binding, luminescent assay; actives 55% (n = 10,000); shares compounds with Mdm2-MdmX inh; in the data active means inhibition above about 40%
FLuc counter: full-length luciferase signal inhibition, confirmation, counter-screen for Mdm2/MdmX interaction inhibitor project, cell-based, single concentration, SaOS-2 | shares compounds with Mdm2-MdmX inh | SaOS-2 full-length luciferase counterscreen, luminescence | inhibition, % at 8 µM | actives 77% (n = 6,200);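 active means mean inhibition at 8 µM reaching about 37%, which flags the compound as non-specific, limit read from the data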;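 further: p53-null SaOS-2 cells with luciferase driven by a doxycycline-inducible promoter; compound on cells about two nights before reading with doxycycline added after day one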
* hit, by the source's call; ? = inconclusive; · = no result shown. Hits are enriched below; roughly 5.7% of the tested compounds scored in any of these assays.

SMILES | T cruzi repl | Beta apoptosis | Calb FLC | SKKanGAS inh | Mdm2-MdmX inh | CSC inhib | Mdm2-MdmX conf | FLuc counter
CCCC(=O)N=C1SC2CS(=O)(=O)CC2N1c1ccc(-c2nc3ccc(C)cc3s2)cc1 (configuration not stated) | 33.2 | -3.6 | -1.3 | 10.6 | 72.9* | 9.6 | -109.5 | ·
COc1ccc(NS(=O)(=O)c2ccc(OC)c(NC(=O)CNC(=O)c3ccc(OC)cc3)c2)cc1 | · | -2.1 | · | · | 4.8 | · | · | ·
COc1cccc(NC(=O)c2cc3c(=O)n4ccccc4nc3n(CC(C)C)c2=N)c1 | 9.8 | -0.7 | 3.1 | 3.2 | 74.0* | 5.4 | 68.5* | 41.1*
O=C(O)Cc1ccc(NC(=O)c2ccc(NC(=O)C3CC3)cc2)cc1 | -15.1 | 5.8 | 9.8 | -8.9 | 13.2 | 10.4 | · | ·
N#Cc1cc2cc3c(cc2nc1SCC(=O)N1CCOCC1)OCCO3 | -6.4 | 14.6 | 23.6 | -3.3 | 83.6* | · | 87.5* | 80.6*
Cn1c(-c2ccccc2F)cc2onc(-c3ccccc3)c2c1=O | · | 6.9 | · | · | -18.5 | -1.6 | · | ·
COc1ccc(CN(C)C(=O)c2cccc(S(=O)(=O)N3CCc4ccccc43)c2)c(OC)c1 | · | -2.4 | · | · | -19.5 | · | · | ·
CC(C)c1ccc(OCc2ccc(C(=O)N3CCCC3)o2)cc1 | 9.6 | -0.3 | 3.0 | -1.9 | -41.5 | -2.8 | · | ·
COc1ccc(C(=O)N[C@H](C(=O)NCCc2ccc3c(c2)OCCO3)C(C)C)cc1 | · | -1.4 | · | · | 12.3 | -3.9 | · | ·
CCOC(=O)COc1cccc2c(=O)n(CC(=O)NCc3ccc(F)cc3)ccc12 | 36.9 | 3.5 | 2.5 | -15.3 | 58.8* | 63.2 | 60.8* | 83.4*
O=[N+]([O-])c1ccc(N2N=C(c3ccccc3)CC2c2ccccc2O)cc1 (configuration not stated) | 62.8* | 25.1 | 10.1 | 98.2* | 90.5* | 102.5* | 35.5 | 103.6*
COc1ccc(CN2C(=NC(=O)c3ccccc3)SC3CS(=O)(=O)CC32)cc1OC (configuration not stated) | 17.1 | -7.7 | -0.7 | -6.3 | -3.7 | -16.6 | · | ·
CCc1ccccc1Nc1nc(N)nc(COC(=O)C2CCN(C(=O)c3ccc(F)cc3)CC2)n1 | · | · | · | · | 41.1 | · | · | ·
Cc1cccc(N2CCN(Cc3cn(C)nc3-c3ccccc3F)CC2)n1 | -63.9 | 26.3 | -2.6 | -11.3 | 54.8* | 50.6 | 69.7* | 49.4*
COc1cc2c(C#N)c(N3CCN(C)CC3)nc(N)c2c(N)n1 | 4.2 | 0.5 | 0.1 | 6.0 | -13.0 | -4.0 | · | ·
CC(C)[C@H](NS(=O)(=O)c1ccccc1)C(=O)OCC(=O)NC(=O)NC1CCCCC1 | · | -3.0 | · | · | 13.2 | -19.2 | · | ·
CN(CC(=O)Nc1ccccc1Br)C(=O)c1cccnc1Nc1cccc(C(F)(F)F)c1 | 5.1 | 0.6 | 15.3 | 41.1 | 56.4* | · | -3.0 | ·
CCOc1cc(NC(=O)C2CC2)c(OCC)cc1NC(=O)c1ccccc1OCC | 16.6 | 31.4 | -0.2 | 17.2 | 35.7 | 40.3 | · | ·
O=C(Oc1c(-c2ccccc2)oc2ccccc2c1=O)c1ccccc1 | 21.3 | 9.3 | 19.1 | 15.5 | 84.9* | 14.1 | 61.4* | 18.4
CCOC(=O)CCS(=O)(=O)c1nc(-c2ccccc2)cc(C(F)(F)F)n1 | -55.7 | 30.7 | 3.2 | 6.0 | 100.3* | 100.0* | 100.2* | 51.2*
CC1=C(C(=O)Nc2ccccc2)C(c2ccco2)C(C#N)=C(SCC(=O)Nc2cccc(C)c2C)N1 (configuration not stated) | 17.7 | 53.1 | -10.8 | 10.2 | 69.2* | 4.9 | 42.4* | 79.3*
FC(F)(F)c1cccc(Sc2nc(-c3ccccc3)nnc2C(F)(F)F)c1 | 43.5 | -3.5 | 3.1 | -12.8 | 55.4* | · | 17.4 | ·
CN(C)CCCNC(=O)C[C@H]1C[C@H](C(=O)N2CCOCC2)[C@@]2(CCC3CCCC3)c3[nH]c4cc(-c5ccco5)ccc4c3CCN2C1=O | · | · | · | · | 94.9* | · | 11.3 | ·
CC(=O)c1ccc(NC(=O)CC(C)S(=O)(=O)c2ccc3c(c2)CCN3C(C)=O)cc1 (configuration not stated) | -7.9 | -4.1 | 0.3 | 24.2 | -8.9 | -8.3 | · | ·
O=C(C1COc2ccccc2O1)N1CCN(c2ccc([N+](=O)[O-])cc2)CC1 (configuration not stated) | · | -2.7 | · | · | 21.2 | -7.2 | · | ·
SMILES | T cruzi repl | Beta apoptosis | Calb FLC | SKKanGAS inh | Mdm2-MdmX inh | CSC inhib | Mdm2-MdmX conf | FLuc counter
Cc1ccc2nc(NCCc3ccccc3)c3nncn3c2c1 | 0.8 | · | -1.1 | -12.6 | 11.1 | · | · | ·
FC(F)(F)c1nnc(-c2ccccc2)nc1Sc1ccc(Cl)cc1 | 39.4 | 63.4 | 11.6 | 26.9 | 86.5* | 80.5* | 33.8 | 16.4
Cc1cccc(C)c1NC(=O)CN1CCN(CCCC(c2ccc(F)cc2)c2ccc(F)cc2)CC1 | · | · | · | · | 60.2* | · | 43.5* | 74.2*
Cc1ccc(C)c(NS(=O)(=O)c2ccc(-c3cnc(C4CC4)o3)cc2)c1 | 21.8 | 46.9 | -32.8 | 3.8 | 71.3* | 75.2* | 54.8* | 80.5*
Cc1ccc(S(=O)(=O)CC(CN2CCCCC2)N2CCCCC2)cc1 (configuration not stated) | 2.9 | · | -25.0 | -7.8 | · | · | · | ·
COc1ccc2cc(C(=O)N3CCC(Cc4ccccc4)CC3)[nH]c2c1 | 0.3 | -5.0 | 2.5 | 1.0 | -6.6 | 1.2 | · | ·
O=C1CC(c2cccc(Br)c2)c2cc3c(cc2N1)CCC3 (configuration not stated) | 28.2 | · | 7.8 | 2.8 | 67.0* | · | 41.9* | 67.9*
C/C(=C\c1ccc(N)cc1)c1nc2ccccc2[nH]1 | -2.2 | -0.9 | -14.6 | 7.2 | -64.4 | 1.6 | · | ·
Cc1ccc(/C=C2\SC(=S)N(/N=C/c3cc([N+](=O)[O-])ccc3O)C2=O)o1 | 4.9 | -0.7 | ? | -7.9 | 4.8 | 0.1 | · | ·

Screens as filed in PubChem.
